# pKi: −log10 of the molar value.
# Test system: not listed separately
# Assay: Half-life of washout rate of radioactivity from the cerebellum.
# Type: ADME, tissue-based
# Conditions: not given
# Outline: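 Rats received the 11C tracer by tail vein (3-30 MBq, 350-450 ng, buffered saline), 3 per time point. Cerebellar radioactivity (%ID/g) was followed over time after injection, and the half-life of its washout was derived from that time course.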
row,T1/2,SMILES
1,15.6 min,CN(C)Cc1ccccc1Sc1ccc(C#N)cc1N [DASB]

# Test system: not listed separately
# Assay: Log P at pH 7.4
# Type: physicochemical
# Conditions: buffer
# Outline: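 Partition of the radiolabelled compound between 1-octanol and 0.02 M phosphate buffer at pH 7.4.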
row,logD,SMILES
1,2.707,CN(C)Cc1ccccc1Sc1ccc(C#N)cc1N [DASB]

# Organism: Rattus norvegicus
# Assay: Biodistribution of radioactivity in rat thalamus upon Tail-Vein injection of [11C]-labeled compound after 15 min
# Type: ADME, organism-based
# Conditions: in vivo, iv, 0.25 h
row,ID/g,SMILES
1,1.21%,CN(C)Cc1ccccc1Sc1ccc(C#N)cc1N [DASB]

# Organism: Rattus norvegicus
# Assay: Biodistribution of radioactivity in rat thalamus upon Tail-Vein injection of [11C]-labeled compound after 30 min
# Type: ADME, organism-based
# Conditions: in vivo, iv, 0.5 h
row,ID/g,SMILES
1,0.8%,CN(C)Cc1ccccc1Sc1ccc(C#N)cc1N [DASB]

# Organism: Rattus norvegicus
# Assay: Biodistribution of radioactivity in rat thalamus upon Tail-Vein injection of [11C]-labeled compound after 45 min
# Type: ADME, organism-based
# Conditions: in vivo, iv, 0.75 h
row,ID/g,SMILES
1,0.64%,CN(C)Cc1ccccc1Sc1ccc(C#N)cc1N [DASB]

# Organism: Rattus norvegicus
# Assay: Biodistribution of radioactivity in rat blood upon Tail-Vein injection of [11C]-labeled compound after 15 min
# Type: ADME, organism-based
# Conditions: in vivo, iv, 0.25 h
row,ID/g,SMILES
1,0.31%,CN(C)Cc1ccccc1Sc1ccc(C#N)cc1N [DASB]

# Organism: Rattus norvegicus
# Assay: Biodistribution of radioactivity in rat blood upon Tail-Vein injection of [11C]-labeled compound after 30 min
# Type: ADME, organism-based
# Conditions: in vivo, iv, 0.5 h
row,ID/g,SMILES
1,0.22%,CN(C)Cc1ccccc1Sc1ccc(C#N)cc1N [DASB]

# Organism: Rattus norvegicus
# Assay: Biodistribution of radioactivity in rat blood upon Tail-Vein injection of [11C]-labeled compound after 45 min
# Type: ADME, organism-based
# Conditions: in vivo, iv, 0.75 h
row,ID/g,SMILES
1,0.1%,CN(C)Cc1ccccc1Sc1ccc(C#N)cc1N [DASB]

# Organism: Rattus norvegicus
# Assay: Biodistribution of radioactivity in rat blood upon Tail-Vein injection of [11C]-labeled compound after 5 min
# Type: ADME, organism-based
# Conditions: in vivo, iv
row,ID/g,SMILES
1,0.58%,CN(C)Cc1ccccc1Sc1ccc(C#N)cc1N [DASB]

# Organism: Rattus norvegicus
# Assay: Biodistribution of radioactivity in rat blood upon Tail-Vein injection of [11C]-labeled compound after 60 min
# Type: ADME, organism-based
# Conditions: in vivo, iv, 1 h
row,ID/g,SMILES
1,0.06%,CN(C)Cc1ccccc1Sc1ccc(C#N)cc1N [DASB]

# Organism: Rattus norvegicus
# Assay: Biodistribution of radioactivity in rat cerebellum upon Tail-Vein injection of [11C]-labeled compound after 15 min
# Type: ADME, organism-based
# Conditions: in vivo, iv, 0.25 h
row,ID/g,SMILES
1,0.54%,CN(C)Cc1ccccc1Sc1ccc(C#N)cc1N [DASB]

# Organism: Rattus norvegicus
# Assay: Biodistribution of radioactivity in rat cerebellum upon Tail-Vein injection of [11C]-labeled compound after 30 min
# Type: ADME, organism-based
# Conditions: in vivo, iv, 0.5 h
row,ID/g,SMILES
1,0.27%,CN(C)Cc1ccccc1Sc1ccc(C#N)cc1N [DASB]

# Organism: Rattus norvegicus
# Assay: Biodistribution of radioactivity in rat cerebellum upon Tail-Vein injection of [11C]-labeled compound after 45 min
# Type: ADME, organism-based
# Conditions: in vivo, iv, 0.75 h
row,ID/g,SMILES
1,0.13%,CN(C)Cc1ccccc1Sc1ccc(C#N)cc1N [DASB]

# Organism: Rattus norvegicus
# Assay: Biodistribution of radioactivity in rat cerebellum upon Tail-Vein injection of [11C]-labeled compound after 5 min
# Type: ADME, organism-based
# Conditions: in vivo, iv
row,ID/g,SMILES
1,0.76%,CN(C)Cc1ccccc1Sc1ccc(C#N)cc1N [DASB]

# Organism: Rattus norvegicus
# Assay: Biodistribution of radioactivity in rat cerebellum upon Tail-Vein injection of [11C]-labeled compound after 60 min
# Type: ADME, organism-based
# Conditions: in vivo, iv, 1 h
row,ID/g,SMILES
1,0.07%,CN(C)Cc1ccccc1Sc1ccc(C#N)cc1N [DASB]

# Organism: Rattus norvegicus
# Assay: Biodistribution of radioactivity in rat cortex upon Tail-Vein injection of [11C]-labeled compound after 15 min
# Type: ADME, organism-based
# Conditions: in vivo, iv, 0.25 h
row,ID/g,SMILES
1,1.29%,CN(C)Cc1ccccc1Sc1ccc(C#N)cc1N [DASB]

# Organism: Rattus norvegicus
# Assay: Biodistribution of radioactivity in rat cortex upon Tail-Vein injection of [11C]-labeled compound after 30 min
# Type: ADME, organism-based
# Conditions: in vivo, iv, 0.5 h
row,ID/g,SMILES
1,0.74%,CN(C)Cc1ccccc1Sc1ccc(C#N)cc1N [DASB]

# Organism: Rattus norvegicus
# Assay: Biodistribution of radioactivity in rat cortex upon Tail-Vein injection of [11C]-labeled compound after 45 min
# Type: ADME, organism-based
# Conditions: in vivo, iv, 0.75 h
row,ID/g,SMILES
1,0.48%,CN(C)Cc1ccccc1Sc1ccc(C#N)cc1N [DASB]

# Organism: Rattus norvegicus
# Assay: Biodistribution of radioactivity in rat thalamus upon Tail-Vein injection of [11C]-labeled compound after 5 min
# Type: ADME, organism-based
# Conditions: in vivo, iv
row,ID/g,SMILES
1,1.15%,CN(C)Cc1ccccc1Sc1ccc(C#N)cc1N [DASB]

# Organism: Rattus norvegicus
# Assay: Biodistribution of radioactivity in rat cortex upon Tail-Vein injection of [11C]-labeled compound after 5 min
# Type: ADME, organism-based
# Conditions: in vivo, iv
row,ID/g,SMILES
1,1.46%,CN(C)Cc1ccccc1Sc1ccc(C#N)cc1N [DASB]

# Organism: Rattus norvegicus
# Assay: Biodistribution of radioactivity in rat cortex upon Tail-Vein injection of [11C]-labeled compound after 60 min
# Type: ADME, organism-based
# Conditions: in vivo, iv, 1 h
row,ID/g,SMILES
1,0.32%,CN(C)Cc1ccccc1Sc1ccc(C#N)cc1N [DASB]

# Organism: Rattus norvegicus
# Assay: Biodistribution of radioactivity in rat hippocampus upon Tail-Vein injection of [11C]-labeled compound after 15 min
# Type: ADME, organism-based
# Conditions: in vivo, iv, 0.25 h
row,ID/g,SMILES
1,1.06%,CN(C)Cc1ccccc1Sc1ccc(C#N)cc1N [DASB]

# Organism: Rattus norvegicus
# Assay: Biodistribution of radioactivity in rat hippocampus upon Tail-Vein injection of [11C]-labeled compound after 30 min
# Type: ADME, organism-based
# Conditions: in vivo, iv, 0.5 h
row,ID/g,SMILES
1,0.72%,CN(C)Cc1ccccc1Sc1ccc(C#N)cc1N [DASB]

# Organism: Rattus norvegicus
# Assay: Biodistribution of radioactivity in rat hippocampus upon Tail-Vein injection of [11C]-labeled compound after 45 min
# Type: ADME, organism-based
# Conditions: in vivo, iv, 0.75 h
row,ID/g,SMILES
1,0.49%,CN(C)Cc1ccccc1Sc1ccc(C#N)cc1N [DASB]

# Organism: Rattus norvegicus
# Assay: Biodistribution of radioactivity in rat hippocampus upon Tail-Vein injection of [11C]-labeled compound after 5 min
# Type: ADME, organism-based
# Conditions: in vivo, iv
row,ID/g,SMILES
1,1.13%,CN(C)Cc1ccccc1Sc1ccc(C#N)cc1N [DASB]

# Organism: Rattus norvegicus
# Assay: Biodistribution of radioactivity in rat hippocampus upon Tail-Vein injection of [11C]-labeled compound after 60 min
# Type: ADME, organism-based
# Conditions: in vivo, iv, 1 h
row,ID/g,SMILES
1,0.35%,CN(C)Cc1ccccc1Sc1ccc(C#N)cc1N [DASB]

# Organism: Rattus norvegicus
# Assay: Biodistribution of radioactivity in rat hypothalamus upon Tail-Vein injection of [11C]-labeled compound after 15 min
# Type: ADME, organism-based
# Conditions: in vivo, iv, 0.25 h
row,ID/g,SMILES
1,1.39%,CN(C)Cc1ccccc1Sc1ccc(C#N)cc1N [DASB]

# Organism: Rattus norvegicus
# Assay: Biodistribution of radioactivity in rat hypothalamus upon Tail-Vein injection of [11C]-labeled compound after 30 min
# Type: ADME, organism-based
# Conditions: in vivo, iv, 0.5 h
row,ID/g,SMILES
1,1.02%,CN(C)Cc1ccccc1Sc1ccc(C#N)cc1N [DASB]

# Organism: Rattus norvegicus
# Assay: Biodistribution of radioactivity in rat hypothalamus upon Tail-Vein injection of [11C]-labeled compound after 45 min
# Type: ADME, organism-based
# Conditions: in vivo, iv, 0.75 h
row,ID/g,SMILES
1,0.8%,CN(C)Cc1ccccc1Sc1ccc(C#N)cc1N [DASB]

# Organism: Rattus norvegicus
# Assay: Biodistribution of radioactivity in rat hypothalamus upon Tail-Vein injection of [11C]-labeled compound after 5 min
# Type: ADME, organism-based
# Conditions: in vivo, iv
row,ID/g,SMILES
1,1.25%,CN(C)Cc1ccccc1Sc1ccc(C#N)cc1N [DASB]

# Organism: Rattus norvegicus
# Assay: Biodistribution of radioactivity in rat hypothalamus upon Tail-Vein injection of [11C]-labeled compound after 60 min
# Type: ADME, organism-based
# Conditions: in vivo, iv, 1 h
row,ID/g,SMILES
1,0.62%,CN(C)Cc1ccccc1Sc1ccc(C#N)cc1N [DASB]

# Organism: Rattus norvegicus
# Assay: Biodistribution of radioactivity in rat striatum upon Tail-Vein injection of [11C]-labeled compound after 15 min
# Type: ADME, organism-based
# Conditions: in vivo, iv, 0.25 h
row,ID/g,SMILES
1,1.24%,CN(C)Cc1ccccc1Sc1ccc(C#N)cc1N [DASB]

# Organism: Rattus norvegicus
# Assay: Biodistribution of radioactivity in rat striatum upon Tail-Vein injection of [11C]-labeled compound after 30 min
# Type: ADME, organism-based
# Conditions: in vivo, iv, 0.5 h
row,ID/g,SMILES
1,0.77%,CN(C)Cc1ccccc1Sc1ccc(C#N)cc1N [DASB]

# Organism: Rattus norvegicus
# Assay: Biodistribution of radioactivity in rat striatum upon Tail-Vein injection of [11C]-labeled compound after 45 min
# Type: ADME, organism-based
# Conditions: in vivo, iv, 0.75 h
row,ID/g,SMILES
1,0.55%,CN(C)Cc1ccccc1Sc1ccc(C#N)cc1N [DASB]

# Organism: Rattus norvegicus
# Assay: Biodistribution of radioactivity in rat striatum upon Tail-Vein injection of [11C]-labeled compound after 5 min
# Type: ADME, organism-based
# Conditions: in vivo, iv
row,ID/g,SMILES
1,1.24%,CN(C)Cc1ccccc1Sc1ccc(C#N)cc1N [DASB]

# Organism: Rattus norvegicus
# Assay: Biodistribution of radioactivity in rat striatum upon Tail-Vein injection of [11C]-labeled compound after 60 min
# Type: ADME, organism-based
# Conditions: in vivo, iv, 1 h
row,ID/g,SMILES
1,0.35%,CN(C)Cc1ccccc1Sc1ccc(C#N)cc1N [DASB]

# Target: Sodium-dependent serotonin transporter (Homo sapiens, UniProt P31645)
# Sequence (P31645 whole entry): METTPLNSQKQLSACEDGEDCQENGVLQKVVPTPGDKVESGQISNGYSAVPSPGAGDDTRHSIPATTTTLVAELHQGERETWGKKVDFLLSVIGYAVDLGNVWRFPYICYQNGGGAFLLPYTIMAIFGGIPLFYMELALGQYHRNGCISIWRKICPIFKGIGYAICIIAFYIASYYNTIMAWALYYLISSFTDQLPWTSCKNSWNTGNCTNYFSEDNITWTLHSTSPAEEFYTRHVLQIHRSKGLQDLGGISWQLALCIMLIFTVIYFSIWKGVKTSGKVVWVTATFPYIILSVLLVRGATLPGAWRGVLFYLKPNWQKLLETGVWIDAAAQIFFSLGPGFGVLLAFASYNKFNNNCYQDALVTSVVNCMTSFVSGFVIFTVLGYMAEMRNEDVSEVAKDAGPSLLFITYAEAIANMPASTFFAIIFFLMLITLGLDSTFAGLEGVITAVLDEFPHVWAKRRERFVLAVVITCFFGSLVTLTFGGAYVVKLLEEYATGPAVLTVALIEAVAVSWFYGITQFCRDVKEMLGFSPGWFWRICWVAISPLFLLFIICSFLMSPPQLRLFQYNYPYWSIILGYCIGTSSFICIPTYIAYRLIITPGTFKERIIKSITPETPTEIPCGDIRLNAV
# Assay: In vitro binding affinity on cloned Serotonin transporter
# Conditions: not given
# Outline: (§1)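 Competition binding in triplicate on membranes from cloned human transporters. Radioligands: SERT [3H]paroxetine 0.2 nM with 10.3 µg protein, NET [3H]nisoxetine 1.0 nM with 16.9 µg, DAT [3H]WIN 35,428 1.0 nM with 6.2 µg. Buffer 50 mM Tris-Cl pH 7.4 with 150 mM NaCl/5 mM KCl (SERT, NET) or 100 mM NaCl (DAT). Incubated 40 min at 37 °C, then filtered on PEI-soaked GF/B filters. Nonspecific binding set with duloxetine 1 µM (SERT), desipramine 10 µM (NET) or nomifensine 10 µM (DAT). IC50 from nonlinear fit; Ki by Cheng-Prusoff.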
row,pKi,SMILES
1,8.96,CN(C)Cc1ccccc1Sc1ccc(C#N)cc1N [DASB]

# Organism: Rattus norvegicus
# Assay: Biodistribution of radioactivity in rat thalamus upon Tail-Vein injection of [11C]-labeled compound after 60 min
# Type: ADME, organism-based
# Conditions: in vivo, iv, 1 h
row,ID/g,SMILES
1,0.49%,CN(C)Cc1ccccc1Sc1ccc(C#N)cc1N [DASB]

# Target: Sodium-dependent dopamine transporter (Homo sapiens, UniProt Q01959)
# Sequence (Q01959 whole entry): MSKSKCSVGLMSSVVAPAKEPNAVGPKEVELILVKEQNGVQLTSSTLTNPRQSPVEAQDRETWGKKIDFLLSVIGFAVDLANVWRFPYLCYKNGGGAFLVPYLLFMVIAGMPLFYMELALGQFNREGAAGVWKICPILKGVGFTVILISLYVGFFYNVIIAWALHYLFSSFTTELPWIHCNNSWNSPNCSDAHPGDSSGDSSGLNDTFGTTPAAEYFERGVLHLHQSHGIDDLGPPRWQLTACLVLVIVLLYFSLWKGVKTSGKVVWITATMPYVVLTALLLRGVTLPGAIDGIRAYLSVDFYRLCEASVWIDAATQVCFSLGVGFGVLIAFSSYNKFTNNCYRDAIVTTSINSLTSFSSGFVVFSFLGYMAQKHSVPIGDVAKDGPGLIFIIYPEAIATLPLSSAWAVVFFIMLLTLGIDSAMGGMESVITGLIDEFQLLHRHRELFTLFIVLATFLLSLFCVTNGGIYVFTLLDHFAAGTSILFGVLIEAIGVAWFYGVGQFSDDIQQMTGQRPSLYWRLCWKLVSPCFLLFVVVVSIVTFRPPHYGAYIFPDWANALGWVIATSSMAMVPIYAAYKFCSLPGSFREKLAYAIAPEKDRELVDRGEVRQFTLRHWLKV
# Assay: In vitro binding affinity on cloned Dopamine transporter
# Conditions: not given
# Outline: as §1
row,pKi,SMILES
1,5.85,CN(C)Cc1ccccc1Sc1ccc(C#N)cc1N [DASB]

# From ChEMBL document CHEMBL1133614, “Novel radiotracers for imaging the serotonin transporter by positron emission tomography: synthesis, radiosynthesis, and in vitro and ex vivo evaluation of (11)C-labeled 2-(phenylthio)araalkylamines” (J Med Chem, 2000)
